Experimental data collected from several papers.
Protocols differ between the studies behind these lines. pEC50, pIC50: −log10 of the molar value.

COc1cc([C@@H]2c3cc4c(cc3[C@H](O)[C@H]3COC(=O)[C@H]23)OCO4)cc(OC)c1OC  pEC50 (NCI-H1299; cell growth or viability, MTT; 72 h): 8.52
COc1c(O)cc2oc3cc(O)c(CC=C(C)C)c(O)c3c(=O)c2c1CC=C(C)C  pIC50 (22Rv1; cell growth or viability; 48 h): 4.71
Nc1nc(N)c(CNCCc2cccc(Cl)c2)c(C2CC2)n1  pIC50 (Vero; cell growth or viability, SRB): 4.12
OC[C@H](Cc1cccc(O)c1)[C@H](CO)Cc1cccc(O)c1  pIC50 (SPCA1; cell growth or viability, MTT): 4.21
COc1ccc(CCNCc2c(N)nc(N)nc2C2CC2)cc1  pIC50 (Vero; cell growth or viability, SRB): 4.15
N.N.[Cl][Pt][Cl]  inhibition (SMMC-7721; cell growth or viability, MTT; 20 µM): 73.8%
COc1cc(O)c(C(=O)/C=C/c2ccc(O)cc2)c(OC)c1  pIC50 (SPCA1; cell growth or viability, MTT): 4.60
Nc1nc(N)c(CNCCc2ccc(Cl)cc2)c(C2CC2)n1  pIC50 (Vero; cell growth or viability, SRB): 4.15
COC(=O)[C@@H](N)CCCNC(N)=N[N+](=O)[O-]  inhibition (RAW264.7; NO release, inhibitor, Griess; 250 µM, LPS-stimulated): 54%
N.N.[Cl][Pt][Cl]  pIC50 (SMMC-7721; cell growth or viability, MTT; 48 h): 5.19
COc1cc(O)c(C(=O)/C=C/c2ccccc2)c(OC)c1  pIC50 (SPCA1; cell growth or viability, MTT): 4.50
C[C@H]1CN(c2ccncc2NC(=O)c2ccc(F)c(-c3c(F)cccc3F)n2)C[C@@H](N)[C@@H]1O  GI50 (U-266; cell growth or viability, thymidine uptake): 0.342 µM
C[S+]([O-])CCCCN=C=S (centres unmarked)  inhibition (RAW264.7; NO release, inhibitor, Griess; 10 µM, LPS-stimulated): 91.6%
O=C(CC(=O)c1ccccc1)c1ccccc1  pIC50 (HL-60; cell growth or viability, resazurin; 72 h, dark): 4.81
